Results from different studies.
Protocols differ between the studies behind these lines.
Target: Protein-tyrosine kinase 2-beta (PTK2B, Homo sapiens, UniProt Q14289)

CCN(CC)CCNC(=O)c1c(C)[nH]c(/C=C2\C(=O)Nc3ccc(F)cc32)c1C  remaining activity (enzyme activity; inhibitor; 0.1 µM): 86%
Cc1c(NC(=O)c2cc(C(N)=O)nc3cc(F)ccc23)c(C(F)(F)F)nn1Cc1ccc(C(C)(C)C)cc1  remaining binding (cell-free assay; competition with immobilised ligand; 1 µM): 92%
Cc1ccc(C(=O)NCc2ccsc2)cc1C#Cc1cn(C(C)C)c2ncnc(N)c12  activity vs control (enzyme activity; inhibitor; 1 µM): 57%
Nc1nc(Nc2ccc(S(N)(=O)=O)cc2)nn1C(=O)c1c(F)cccc1F  remaining signal (cell-free assay; 0.5 µM): 79.7%
c1nc2c(Nc3ccc4c(c3)OCCO4)nc(Nc3ccc4c(c3)OCCO4)nc2[nH]1  activity vs control (enzyme activity; inhibitor; 10 µM): 2.3%
CN(c1ccnc(CNc2nc(Nc3ccc4c(c3)CC(=O)N4)ncc2C(F)(F)F)n1)S(C)(=O)=O  remaining binding (cell-free assay; competition with immobilised ligand; 1 µM): 59%
CC(C)(C)c1nc(-c2cccc(NS(=O)(=O)c3c(F)cccc3F)c2F)c(-c2ccnc(N)n2)s1  remaining activity (enzyme activity; inhibitor; radiometric; 1 µM): 109%
CNC(=O)c1cc(Oc2ccc(NC(=O)Nc3ccc(Cl)c(C(F)(F)F)c3)cc2)ccn1  inhibition (enzyme activity; inhibitor; 10 µM): 28%
O=C(N1CCS(=O)(=O)CC1)N1C[C@H](c2ccc(OC(F)(F)F)cc2)C[C@H](c2nc(C3CC3)no2)C1  remaining binding (cell-free assay; competition with immobilised ligand; 1 µM): 99%
COc1cc2ncnc(Nc3ccc(Oc4ccccc4)c(C)c3C)c2cc1OC  inhibition (enzyme activity; inhibitor; 1 µM): 1%
CN([C@@H]1CCc2c(CC(=O)O)c3cc(S(C)(=O)=O)ccc3n2C1)S(=O)(=O)c1ccc(F)cc1  remaining binding (cell-free assay; competition with immobilised ligand; 1 µM): 100%
CNC(=O)c1cc2c(Oc3ccc(NC(=O)C4(C(=O)Nc5ccc(F)cc5)CC4)cc3)ccnc2cc1OC  inhibition (enzyme activity; inhibitor; radiometric; 1 µM): 79%
FC(F)(F)c1ccc2c(c1)nc(-c1cccnc1)n2C1CC1  remaining binding (cell-free assay; competition with immobilised ligand; 1 µM): 100%
Cc1ccc(Nc2nccc(N(C)c3ccc4c(C)n(C)nc4c3)n2)cc1S(N)(=O)=O  inhibition (enzyme activity; inhibitor; 0.3 µM): 6%
Cc1sc(C(=O)NC2COC2)cc1-n1cc(NC(=O)Nc2c(F)cccc2Cl)cn1  remaining activity (enzyme activity; inhibitor; 10 µM): 104%
O=C1NC(=O)c2cc(Nc3ccc(F)cc3)c(Nc3ccc(F)cc3)cc21  remaining signal (cell-free assay; 0.5 µM): 111%
Cc1[nH]c(/C=C2\C(=O)Nc3ccc(F)cc32)c(C)c1C(=O)N[C@H]1CCN(C(=O)N(C)C)C1  remaining activity (enzyme activity; inhibitor; 0.1 µM): 109%
Cc1nc(Cc2cccc(C(F)(F)F)c2)sc1-c1ccc(C(N)=O)nc1  remaining binding (cell-free assay; competition with immobilised ligand; 1 µM): 100%
N#CCCc1ccc2c(c1)-c1[nH]c3ccc([N+](=O)[O-])cc3c1CC(=O)N2  remaining signal (cell-free assay; 0.5 µM): 62.9%
